Assay [1] concerns MGC-803. The assay is described as follows: Antiproliferative activity against human MGC-803 cells by MTT assay. The assay is classed as functional, cell-based. The procedure, abridged:
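They were seeded at 5×10⁴/well and cultured overnight, then exposed to compound for 24 h. MTT (5 mg/mL solution) was added for 4 h at 37 °C, formazan was dissolved in DMSO, and absorbance was read at 490 nm. Each experiment was run three times.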
For orientation: Formazan colour is commonly taken as a measure of viable cells.

In assay [2] the target is Cellular tumor antigen p53 (Homo sapiens) (UniProt P04637). The assay is described as follows: Induction of p53 cytoplasmic translocation in human MGC-803 cells at 5 uM measured after 24 hrs in presence of proteasome inhibitor MG132 by immunoprecipitation method. The assay is classed as cell-based. Conditions: filed as modulator, dose 10.0 µM, in the assay text read “at 10 uM” for “at 5 uM”. In short, it runs like this: (§1)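 Cells pretreated with 0.05 μM MG132 for 1 h, then exposed to compound for 24 h. Proteins co-precipitated with anti-p53 antibody and detected by immunoblot.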
Sequence of Cellular tumor antigen p53 (Homo sapiens) (P04637 whole entry, looked up): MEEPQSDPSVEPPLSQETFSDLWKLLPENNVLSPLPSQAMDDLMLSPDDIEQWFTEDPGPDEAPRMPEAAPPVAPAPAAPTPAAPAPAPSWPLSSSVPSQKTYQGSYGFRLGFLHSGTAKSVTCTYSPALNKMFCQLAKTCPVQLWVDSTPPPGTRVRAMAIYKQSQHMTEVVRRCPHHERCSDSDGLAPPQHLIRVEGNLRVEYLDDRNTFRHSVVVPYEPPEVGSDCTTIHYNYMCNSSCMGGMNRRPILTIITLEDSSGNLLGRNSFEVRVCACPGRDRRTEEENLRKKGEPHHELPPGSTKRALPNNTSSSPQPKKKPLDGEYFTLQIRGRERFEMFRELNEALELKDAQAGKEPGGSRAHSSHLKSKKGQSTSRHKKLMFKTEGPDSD

Assay [3] concerns the target Exportin-1 (Homo sapiens) (UniProt O14980). The assay is described as follows: Induction of CRM1 degradation in human HGC-27 cells assessed as reduction in CRM1 expression measured after 24 hrs by Western blot analysis. The assay is classed as cell-based. The conditions noted are these: dose 1.25-10 µM.
Assay [4] shares this target. In words: Induction of CRM1 degradation in human MGC-803 cells assessed as reduction in CRM1 expression measured after 24 hrs by Western blot analysis. The assay is classed as cell-based.
Assay [5] has the same target. The assay is described as follows: Induction of CRM1 degradation in human MGC-803 cells assessed as increase in p53 accumulation in nucleus at 10 uM measured after 6 hrs by DAPI staining based immunofluorescence assay. The assay is classed as cell-based. The procedure, abridged: (§2)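 MGC803 cells were exposed to 10 μM compound for 0 or 6 h. They were fixed in 4% paraformaldehyde for 30 min, permeabilized with 0.1% Triton X-100 for 10 min and blocked with 10% goat serum for 30 min. Staining used anti-Ranbp1 or anti-p53 (green) with DAPI nuclei, and nuclear localization was imaged by confocal microscopy.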

For assay [6] the target is unchanged. In words: Induction of CRM1 degradation in human MGC-803 cells assessed as increase in Ranbp1 accumulation in nucleus at 10 uM measured after 6 hrs by DAPI staining based immunofluorescence assay. The assay is classed as cell-based. In short, it runs like this:
as §2

Assay [7] shares this target. In words: Induction of CRM1 degradation in human HGC-27 cells assessed as reduction in CRM1 expression at 5 uM measured after 24 hrs by Western blot analysis. The assay is classed as cell-based. In short, it runs like this:
(§3)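 MGC803 and HGC27 cells were exposed to 5 μM compound for 24 h with or without 0.05 μM MG132. CRM1 protein was measured by Western blot on RIPA lysates, with BCA normalization, SDS-PAGE/PVDF transfer and ECL detection.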
On the technique in general: Immunoblotting shows a protein as a band on a membrane.

The target is the same in assay [8]. In words: Induction of CRM1 degradation in human MGC-803 cells assessed as reduction in CRM1 expression at 5 uM measured after 24 hrs by Western blot analysis. The assay is classed as cell-based. In short, it runs like this:
as §3

For assay [9] the target is unchanged. In words: Induction of CRM1 degradation in human HGC-27 cells assessed as reduction in CRM1 expression at 5 uM measured after 24 hrs in presence of proteasome inhibitor MG132 by Western blot analysis. The assay is classed as cell-based. The procedure, abridged: as §3
Assay [10] shares this target. In words: Induction of CRM1 degradation in human MGC-803 cells assessed as reduction in CRM1 expression at 5 uM measured after 24 hrs in presence of proteasome inhibitor MG132 by Western blot analysis. The assay is classed as cell-based. The procedure, abridged:
as §3

For assay [11] the target is unchanged. The assay is described as follows: Induction of CRM1 degradation in human HGC-27 cells assessed as reduction in CRM1 expression at 5 uM measured after 24 hrs in presence of proteasome inhibitor bortezomib by Western blot analysis. The assay is classed as cell-based.
Assay [12] has the same target. In words: Induction of CRM1 degradation in human MGC-803 cells assessed as reduction in CRM1 expression at 5 uM measured after 24 hrs in presence of proteasome inhibitor bortezomib by Western blot analysis. The assay is classed as cell-based.
Assay [13] deals with Cellular tumor antigen p53 (Homo sapiens) (UniProt P04637). In words: Induction of p53 cytoplasmic translocation in human MGC-803 cells assessed as increase in p53 bound BCL2 expression at 5 uM measured after 24 hrs in presence of proteasome inhibitor MG132 by immunoprecipitation method. The assay is classed as cell-based. Conditions: filed as modulator, dose 10.0 µM, in the assay text read “at 10 uM” for “at 5 uM”. In short, it runs like this:
as §1

For assay [14] the target is unchanged. In words: Induction of p53 cytoplasmic translocation in human MGC-803 cells assessed as increase in p53 bound BCL-XL expression at 5 uM measured after 24 hrs in presence of proteasome inhibitor MG132 by immunoprecipitation method. The assay is classed as cell-based. Conditions: filed as modulator, dose 10.0 µM, in the assay text read “at 10 uM” for “at 5 uM”. In short, it runs like this:
as §1

Assay [15] has the same target. The assay is described as follows: Induction of p53 cytoplasmic translocation in human MGC-803 cells at 5 uM measured after 6 hrs in presence of proteasome inhibitor MG132 by DAPI staining based immunofluorescence assay. The conditions noted are these: filed as modulator, dose 10.0 µM, in the assay text read “at 10 uM” for “at 5 uM”. The assay is classed as cell-based. In short, it runs like this: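 Cells pretreated ±0.05 μM MG132 for 1 h, then compound for 6 h. Fixed in 4% paraformaldehyde for 30 min, permeabilized with 0.1% Triton X-100 for 10 min, blocked with 10% normal goat serum for 30 min. Stained with p53 antibody (green) and DAPI nuclei, imaged by confocal microscopy.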

Assay [16] has the same target. The assay is described as follows: Induction of p53 cytoplasmic translocation in human MGC-803 cells assessed as increase in p53 bound BCL2 expression at 10 uM measured after 6 hrs in presence of proteasome inhibitor MG132 by DAPI staining based immunofluorescence assay. The conditions noted are these: filed as modulator.
Assay [17] shares this target. In words: Induction of p53 cytoplasmic translocation in human MGC-803 cells assessed as increase in p53 bound BCL-XL expression at 10 uM measured after 6 hrs in presence of proteasome inhibitor MG132 by DAPI staining based immunofluorescence assay. The conditions noted are these: filed as modulator.

Active and inactive are the calls of the source. No cut-off for these calls is given here.

Sequence of Exportin-1 (Homo sapiens) (O14980 whole entry): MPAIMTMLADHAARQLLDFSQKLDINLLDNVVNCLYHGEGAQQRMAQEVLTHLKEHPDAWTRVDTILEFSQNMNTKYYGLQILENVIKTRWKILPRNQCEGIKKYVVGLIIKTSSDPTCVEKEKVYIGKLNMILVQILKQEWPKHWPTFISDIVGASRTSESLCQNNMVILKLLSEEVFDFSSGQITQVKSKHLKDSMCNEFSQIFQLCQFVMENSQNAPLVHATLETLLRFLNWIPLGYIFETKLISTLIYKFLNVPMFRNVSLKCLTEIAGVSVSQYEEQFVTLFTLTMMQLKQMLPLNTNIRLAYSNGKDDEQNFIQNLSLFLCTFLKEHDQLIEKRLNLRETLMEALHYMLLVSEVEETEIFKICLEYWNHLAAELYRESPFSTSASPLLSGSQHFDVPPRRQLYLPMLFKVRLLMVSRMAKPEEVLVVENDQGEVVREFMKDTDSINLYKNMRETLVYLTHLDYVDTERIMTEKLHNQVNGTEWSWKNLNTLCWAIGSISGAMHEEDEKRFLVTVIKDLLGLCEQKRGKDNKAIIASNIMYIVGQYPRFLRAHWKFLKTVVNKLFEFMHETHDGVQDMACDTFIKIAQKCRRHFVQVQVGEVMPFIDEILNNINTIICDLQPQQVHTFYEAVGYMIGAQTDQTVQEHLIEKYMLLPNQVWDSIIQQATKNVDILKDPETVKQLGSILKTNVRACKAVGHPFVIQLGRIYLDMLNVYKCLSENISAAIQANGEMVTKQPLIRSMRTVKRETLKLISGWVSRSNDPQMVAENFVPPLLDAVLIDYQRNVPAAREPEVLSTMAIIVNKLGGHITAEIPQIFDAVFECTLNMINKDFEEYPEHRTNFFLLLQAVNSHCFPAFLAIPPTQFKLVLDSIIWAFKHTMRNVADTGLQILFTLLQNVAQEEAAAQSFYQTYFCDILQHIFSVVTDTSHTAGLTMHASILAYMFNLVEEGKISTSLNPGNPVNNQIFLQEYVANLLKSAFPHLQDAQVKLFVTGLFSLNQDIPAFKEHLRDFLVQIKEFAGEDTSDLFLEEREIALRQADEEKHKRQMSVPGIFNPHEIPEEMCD

In general, IC50 refers to the midpoint of a concentration-inhibition curve. Consider `O=c1[nH]cc(F)c(=O)[nH]1` [FLUOROURACIL], for which, in assay [1], the midpoint of inhibition, the IC50, lay at 24.8 µM.

Take `Cc1ccc(C(C)C)c(OC[C@H]2CC=CC(=O)O2)c1`: the outcome in [2], in assay [5], in assay [6], in assay [7], in [8] and in [13] was Active. Also, the result in assay [14], in assay [15], in assay [16] and in assay [17] was Active. Moreover, the Activity result in assay [3] and in assay [4] was “Dose-dependent effect” each time. The outcome in assay [9], in [10], in assay [11] and in assay [12] was inactive.

`O=C1C=CC[C@H](COc2ccc3c(c2)OCO3)O1` showed a concentration for half-maximal inhibition (IC50) in assay [1] of 12 µM. That is a double-digit micromolar value.

The values above are taken from ChEMBL document CHEMBL4765427, “A low toxic CRM1 degrader: Synthesis and anti-proliferation on MGC803 and HGC27” (Eur J Med Chem, 2020).
